{"source": "paper PMC10016935", "about": "(RSC Advances, 2023)", "key": {"[1]": {"tested_on": "mutant of HSV-1 resistant to acyclovir (TK−)", "assay": "Replication inhibition of acyclovir-resistant HSV-1 mutant", "format": "cell-based, herpes simplex virus-1", "settings": "Fig. 2C"}, "HSV-1 [2]": {"tested_on": "HSV-1", "settings": "read-out: EC50 HSV-1; cell-based antiviral activity; cited from earlier work"}, "HSV-1 [3]": {"tested_on": "HSV-1", "assay": "HSV replication inhibition assay, HSV-1 in Vero cells", "format": "cell-based, herpes simplex virus-1", "settings": "for Selectivity CC50/EC50: Vero CC50 / HSV-1 EC50; for EC50: read-out: HSV-1 EC50 (μM) ± SD", "how_it_was_run": "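Confluent Vero monolayers (24-well) got compound in PBS with 2% newborn calf serum and 2 mM L-glutamine, in duplicate, plus clinical-isolate virus at 2 × 10^4 PFU per well, for 1 h at 37 °C. Washed, then compound in DMEM for 24 h. Non-toxic wells (phase-contrast check) were titred by plaque assay (methanol, Giemsa). EC50 used serial dilutions in 96-well format, three-parameter fit, bottom zero.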"}, "HSV-2": {"tested_on": "HSV-2", "settings": "read-out: EC50 HSV-2; cell-based antiviral activity; cited from earlier work"}, "Vero cells": {"tested_on": "Vero cells", "assay": "Cytotoxicity assay", "format": "cell-based", "settings": "read-out: Vero CC50 (μM) ± SD, 48 h, MTS, 2 to 4 independent runs", "how_it_was_run": "(§1)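 Vero cells in 96-well plates in DMEM with 3% bovine growth serum and 3% newborn calf serum. Serial compound dilutions in medium with 1% DMSO were added 24 h after plating, in duplicate. After 24 or 48 h, MTS was added for 90 min and A490 read. CC50 came from a four-parameter variable-slope fit with bottom fixed at zero.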"}, "Cytotoxicity assay": {"assay": "Cytotoxicity assay", "format": "cell-based", "settings": "African green monkey, Vero cells", "how_it_was_run": "as §1"}}, "note": "Read-outs that look alike come from different tables or passages of the source."}
{"smiles": "Nc1nc2c(ncn2COCCO)c(=O)[nH]1", "note": "[acyclovir]", "values": [{"measurement": "inhibition of ACV-resistant HSV-1", "setting": "[1]", "value": "inhibited only the wild-type virus"}, {"measurement": "EC50", "setting": "HSV-1 [2]", "value": 170, "unit": "nM"}, {"measurement": "inhibition of wild-type HSV-1", "setting": "HSV-1 [3]; wild-type virus, Fig. 2C", "value": "inhibited only the wild-type virus"}, {"measurement": "EC50", "setting": "HSV-2", "value": 1400, "unit": "nM"}]}
{"smiles": "Cc1cc(O)c(=O)c(O)cc1C(=O)NCC1(c2ccc(C(C)C)cc2)CCCC1", "note": "[compound 65, Dihydroxy-N-((1-(4-isopropylphenyl)cyclopentyl)methyl)-2-methyl-5-oxocyclohepta-1,3,6-triene-1-carboxamide]", "values": [{"measurement": "Selectivity CC50/EC50", "setting": "HSV-1 [3]", "value": 302}, {"measurement": "EC50", "setting": "HSV-1 [3]; Vero cells, 3 to 4 independent runs", "value": "0.306 ± 0.016", "unit": "µM"}, {"measurement": "CC50", "setting": "Vero cells", "value": "92.5 ± 7.5", "unit": "µM"}]}
{"smiles": "Cc1cc(O)c(=O)c(O)cc1C(=O)N1CCc2cc(C3CCCCC3)ccc2C1", "note": "[compound 64, 4-(6-Cyclohexyl-1,2,3,4-tetrahydroisoquinoline-2-carbonyl)-2,7-dihydroxy-5-methylcyclohepta-2,4,6-trien-1-one]", "values": [{"measurement": "EC50", "setting": "HSV-1 [3]; Human alphaherpesvirus 1, Vero", "value": "0.072 ± 0.021", "unit": "µM"}, {"measurement": "Selectivity CC50/EC50", "setting": "HSV-1 [3]; listed as C00065", "value": 1050}, {"measurement": "CC50 at 48 h", "setting": "Cytotoxicity assay", "value": "75700 ± 5300", "unit": "nM"}]}
{"smiles": "Cc1cc(O)c(=O)c(O)cc1C(=O)N1CCC2(CC1)C1CC3CC(C1)CC2C3", "note": "[compound 66, 2,7-Dihydroxy-4-methyl-5-(spiro[adamantane-2,4′-piperidine]-1′-carbonyl)cyclohepta-2,4,6-trien-1-one]", "values": [{"measurement": "EC50", "setting": "HSV-1 [3]; Human alphaherpesvirus 1, Vero", "value": "0.296 ± 0.054", "unit": "µM"}, {"measurement": "CC50 at 48 h", "setting": "Cytotoxicity assay", "value": "23700 ± 3800", "unit": "nM"}]}
{"smiles": "Cc1cc(O)c(=O)c(O)cc1C(=O)Nc1ccc2ccc3cccc4ccc1c2c34", "note": "[compound 63, 4,6-Dihydroxy-2-methyl-5-oxo-N-(pyren-1-yl)cyclohepta-1,3,6-triene-1-carboxamide]", "values": [{"measurement": "EC50", "setting": "HSV-1 [3]; Human alphaherpesvirus 1, Vero", "value": "0.244 ± 0.097", "unit": "µM"}, {"measurement": "CC50 at 48 h", "setting": "Cytotoxicity assay", "value": "74200 ± 8700", "unit": "nM"}]}
